From the EternaBench riboswitch data

Test system: MS2 coat protein
Experiment: apparent Kd, MS2 coat protein; higher = weaker binding; RNA-MaP array
In short: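 Designed RNAs were transcribed in place on an Illumina sequencing chip from sequenced DNA templates. At room temperature and with or without input ligand, they were incubated with fluorescently labeled MS2 coat protein from 1.5 nM to 3 μM, for 0.8–1.5 h at the lowest and 10–20 min at the highest concentrations. Apparent Kd is the median of the binding-curve fits made per cluster, with designs measured on fewer than 10 clusters excluded.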

[1] = designed as: OFF switch for flavin mononucleotide, no ligand
[2] = ligand present: flavin mononucleotide, designed as: OFF switch for flavin mononucleotide
[3] = designed as: ON switch for flavin mononucleotide, no ligand
[4] = ligand present: flavin mononucleotide, designed as: ON switch for flavin mononucleotide

Sequence | apparent Kd [1] [nM] | apparent Kd [2] [nM] | also measured
AUCAAUAAUGUUAGGAUAUCUAGCUAUUUUAUGGUAGAGAAGGAACAUGAGGAUCACCCAUGUUGAGCUAUAUU | 8.45 | 8.82 | –
UAUAGUUAAAAGGAUAUCGAAAACAAGCGUAAACGAGAAGGUUUAACAUGAGGAUCACCCAUGUAAGGAGAUGG | 58.4 | 139 | –
CCUUGUGUGAAGGAUAUAGGUUUAUGUUUCUGUCUAGAAGGUCACACAUGAGGAUCACCCAUGUAUAUCCUAGA | 18.3 | 51.6 | –
GAUAAAGUAGGAUAUACAUGAGGAUCACCCAUGUAGAGAGGAGAGCGUGCGAGAACCAGUAGAAGGACUAAACA | 13.9 | 12.4 | –
ACAAGCCGAGGAUAUACAAGAAAGGCAAGACUGAUAAGAUAACAUGAGGAUCACCCAUGUAGAAGGCGGAAUAC | 10.4 | 14.1 | –
UAGAGCGGCAACAUGAGGAUCACCCAUGUGGGCGAUGAGGCUCAGGAUAUACACCACCGCUGGACGUAGAAGGGAGACUCGCCG | 41.1 | 20.1 | –
AUAAAAGACAUGAGGAUCACCCAUGUAGCUCCUCGGUCUUCGAGAAGGUUCUUGCCCAGAGCGUGAAAGGAUAUCGCAUAUAUC | 353 | 448 | –
AGCGACAUGAGGAUCACCCAUGUACAUUCCCGAGGACCGGUACGGCCGCCACUCGAUGGAAGUGGUAGCAGCUUGGAUGGGCCUA | – | – | apparent Kd (designed as: ON switch for tryptophan, no ligand): 15.7 nM; apparent Kd (ligand present: tryptophan, designed as: ON switch for tryptophan): 26.7 nM
GGCCUCACAUGAGGAUCACCCAUGUUACUACUUGUUCGAUUGGAGGAUAUCUCUAGAAUUUACUGAGAGAAGGCCAAUAUGGGA | 236 | 191 | –
GUGCCAAAAGAGGAUAUAUUGACGAUGAUUCGCAUAGAAGGCUUUACAUGAGGAUCACCCAUGUGGGAGUGAUC | 614 | 184 | –
CUAGGCGUGCAGAAGGCGGAAAUAUUUCGUGGCCGAGGAUAUGCUGAUAUAUCGCAAGUGACAUGAGGAUCACCCAUGUGUCUA | – | – | apparent Kd [3]: 16.6 nM; apparent Kd [4]: 14.2 nM
CUUGUGCUGACGGCCGCCACUUUAUGGGAGUCCUGUUCUGAUUGAUACAUGAGGAUCACCCAUGUAAGGACCGGGUCGUACCAUA | – | – | apparent Kd (designed as: OFF switch for tryptophan, no ligand): 18 nM; apparent Kd (ligand present: tryptophan, designed as: OFF switch for tryptophan): 22.3 nM
AUAAAAUGCUUAGGAUAUGUAACAGCAUGCACAUGAGGAUCACCCAUGUUAUAUUUAGUGGAAUGACAGAAGGAAGUAGAGACU | – | – | apparent Kd [3]: 18.6 nM; apparent Kd [4]: 13.5 nM
GAAAACGAUCCCAAUACAUGAGGAUCACCCAUGUGGUGCAGUCAGGAUAUCACUACACCAAAACUUGAGAAGGGACACAUCGCC | 347 | 318 | –
CGACAUUAGUAGAAGGAGGAGUAGCGAUAGAGCCUAGGAUAUACGAACAAAUACAUGAGGAUCACCCAUGUUGACGAUCCAUCA | 49 | 45.8 | –
UUGCUAACAGUAGGAUAUUCAAAACAGCGUGAGGAAGAAGGACUAGCGACUUCGUGACAUGAGGAUCACCCAUGUGUAAGGCCA | – | – | apparent Kd [3]: 12.5 nM; apparent Kd [4]: 9.89 nM
CACGCCAUAGGAUAUACAUGAGGAUCACCCAUGUGGUGGUAGCAGCCAUAACGGUACAGUAGAAGGAUGUGCGA | 274 | 171 | –
GUACUGCAGUUAGGAUAUACCGGAGGAUUAUACACCUACUAACAUGAGGAUCACCCAUGUCUCUCGUAGAAGGAACAUAUUAGC | – | – | apparent Kd [3]: 20.9 nM; apparent Kd [4]: 16.5 nM
